In data set [1] the test system is Leishmania donovani. The data set can be described thus: Antileishmanial activity against promastigotes of Leishmania donovani HOM/IN/01/2001 after 72 hrs by flow cytometry. As to conditions: HOM/IN/01/2001, 72 h. Format: functional, organism-based. The method, boiled down: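 GFP-transfected late log-phase promastigotes in M199 with 10% FCS and 500 µg/mL G418, seeded at about 10⁵ parasites/mL; compounds in DMSO (final <0.5% v/v) over a concentration range in duplicate; 72 h at 27 °C; growth read by green fluorescence flow cytometry; DMSO and pentamidine controls; IC50 versus control by non-linear regression of dose-response curves.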

Data set [2] can be described thus: Selectivity index, ratio of IC50 for human THP1 cells to IC50 for promastigotes of Leishmania donovani HOM/IN/01/2001. Format: toxicity, cell-based, THP-1. As to conditions: read-out: Selectivity Index.
The subject of data set [3] is THP-1. Briefly: Cytotoxicity against human THP1 cells after 72 hrs by flow cytometry. The data set is classed as cell-based. As to conditions: THP-1, 72 h. The method, boiled down: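 Late log-phase THP1 monocytes in phenol red-free RPMI 1640 with 10% FCS, 2% L-glutamine, 1% penicillin-streptomycin; compound range in duplicate, DMSO final <0.5% v/v; 72 h at 37 °C, 6% CO2; propidium iodide staining, live cells counted by flow cytometry; doxorubicin, pentamidine and solvent controls; IC50 by non-linear regression, mean of three independent experiments.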
On the technique in general: In flow cytometry, cells or beads pass a laser one at a time.

Here are results for 27 molecules from ChEMBL document CHEMBL1250547, “Synthesis and evaluation of original amidoximes as antileishmanial agents” (Bioorg Med Chem, 2010).

One may read the IC50 as the concentration at which inhibition is half-maximal. A higher IC50 goes with lower potency. Turning to `CC1(Cc2ccccc2)CC(S(=O)(=O)c2ccccc2)=C(c2ccc(/C(N)=N/O)cc2)O1` (centres undefined), the IC50 was determined as 30.3 µM in data set [1] and 94.6 µM in data set [3]. Moreover, the selectivity ratio in data set [2] is 3.1.
For `N/C(=N\O)c1ccc(/C=C/c2ccc(S(=O)(=O)C3=C(c4ccc(/C(N)=N/O)cc4)OC(c4ccccc4)(c4ccccc4)C3)cc2)cc1` the same measures were 50 µM, more than 10 µM and more than 0.2.
Take `CC1(Cc2ccccc2)CC(S(=O)(=O)c2ccc(/C(N)=N/O)cc2)=C(c2ccccc2)O1` (centres undefined): the 50% inhibitory concentration (IC50) in data set [1] stood at 8.3 µM; in data set [3], 54.7 µM. For the same molecule, the selectivity ratio in data set [2] was determined as 6.6.
For `CC1(Cc2ccccc2)CC(S(=O)(=O)c2ccc(Nc3cccc(/C(N)=N/O)c3)cc2)=C(c2ccc(/C(N)=N/O)cc2)O1` (centres undefined) the same measures were more than 50 µM, 46.6 µM and less than 1.
In the same order, the values of `CC1(Cc2ccccc2)CC(S(=O)(=O)c2ccc(/C(N)=N/O)cc2)=C(c2ccc(/C(N)=N/O)cc2)O1` (centres undefined) are 99.5 µM, 99.5 µM and 1.
`N/C(=N\O)c1ccc(Nc2ccc(C3=C(S(=O)(=O)c4ccc(/C(N)=N/O)cc4)CC(c4ccccc4)(c4ccccc4)O3)cc2)cc1`: the IC50 is more than 50 µM in data set [1] and 48.9 µM in data set [3]. In addition, the selectivity ratio in data set [2] was less than 1.
For `N/C(=N\O)c1ccc(C2=C(S(=O)(=O)c3ccc(/C(N)=N/O)cc3)CC(c3ccccc3)(c3ccccc3)O2)cc1` the same measures were 74.3 µM, 119 µM and 1.6.
For `N/C(=N\O)c1ccc(S(=O)(=O)C2=C(c3ccccc3)OC(c3ccccc3)(c3ccccc3)C2)cc1` the same measures were 17.6 µM, 37.9 µM and 2.1.
For `CC1(Cc2ccccc2)CC(S(=O)(=O)c2ccc(/C(N)=N/O)cc2)=C(c2ccc(/C=C/c3ccc(/C(N)=N/O)cc3)cc2)O1` (centres undefined) the same measures were 17.1 µM, 23.4 µM and 1.4.
On to `CC1(Cc2ccccc2)CC(S(=O)(=O)c2ccc(Nc3ccc(/C(N)=N/O)cc3)cc2)=C(c2ccc(/C(N)=N/O)cc2)O1` (centres undefined), for which the IC50 in data set [1] was more than 50 µM; in data set [3], 47.6 µM. The selectivity ratio in data set [2] was less than 1.
Turning to `N/C(=N\O)c1ccc(C2=C(S(=O)(=O)c3ccc(Nc4cccc(/C(N)=N/O)c4)cc3)CC(c3ccccc3)(c3ccccc3)O2)cc1`, the IC50 in data set [1] and in data set [3] was more than 50 µM in each case.
As to `N/C(=N\O)c1ccc(C2=C(S(=O)(=O)c3ccc(Nc4ccccc4/C(N)=N/O)cc3)CC(c3ccccc3)(c3ccccc3)O2)cc1`, the results for the IC50 in data set [1] and in data set [3] were 39.1 µM and more than 50 µM, respectively. The selectivity ratio in data set [2] is more than 1.3.
With `N/C(=N\O)c1ccc(Nc2ccc(S(=O)(=O)C3=C(c4ccc(/C(N)=N/O)cc4)OC(c4ccccc4)(c4ccccc4)C3)cc2)cc1`, the figures for the IC50 in data set [1] and in data set [3] were 39.1 µM and more than 50 µM, respectively. The selectivity ratio in data set [2] is more than 1.3.
Regarding `N=C(N)c1ccc(OCCCCCOc2ccc(C(=N)N)cc2)cc1` [PENTAMIDINE], the IC50 was determined as 11.2 µM in data set [1] and 31.2 µM in data set [3]. For the same molecule, in data set [2], the selectivity ratio was 2.8.
For `CC1(Cc2ccccc2)CC(S(=O)(=O)c2ccc(/C(N)=N/O)cc2)=C(c2ccc(Nc3ccccc3/C(N)=N/O)cc2)O1` (centres undefined), the values for the IC50 in data set [1] and in data set [3] were 8.8 µM and 48.1 µM, respectively. In data set [2], the selectivity ratio was found to be 5.5.
In the same order, the values of `N/C(=N\O)c1ccc(/C=C/c2ccc(C3=C(S(=O)(=O)c4ccc(/C(N)=N/O)cc4)CC(c4ccccc4)(c4ccccc4)O3)cc2)cc1` are more than 50 µM, 41.3 µM and less than 0.9.
In the case of `N/C(=N\O)c1ccc(S(=O)(=O)CC(=O)c2ccccc2)cc1`, the IC50 in data set [1] and in data set [3] was more than 125 µM throughout.
Turning to `N/C(=N\O)c1ccc(S(=O)(=O)C2=C(c3ccc(Nc4cccc(/C(N)=N/O)c4)cc3)OC(c3ccccc3)(c3ccccc3)C2)cc1`, the results for the IC50 in data set [1] and in data set [3] were more than 50 µM and 48.1 µM, respectively. Moreover, the selectivity ratio in data set [2] was less than 1.
For `N/C(=N\O)c1ccc(S(=O)(=O)C2=C(c3ccc(Nc4ccccc4/C(N)=N/O)cc3)OC(c3ccccc3)(c3ccccc3)C2)cc1` the same measures were 13.3 µM, 47.8 µM and 3.6.
Take `CC1(Cc2ccccc2)CC(S(=O)(=O)c2ccc(/C=C/c3ccc(/C(N)=N/O)cc3)cc2)=C(c2ccc(/C(N)=N/O)cc2)O1` (centres undefined): the IC50 in data set [1] and in data set [3] was more than 50 µM each time.
Regarding `CC1(Cc2ccccc2)CC(S(=O)(=O)c2ccc(/C(N)=N/O)cc2)=C(c2ccc(Nc3ccc(/C(N)=N/O)cc3)cc2)O1` (centres undefined), the IC50 in data set [1] was 30.1 µM; in data set [3], 9.8 µM. Further, the selectivity ratio in data set [2] worked out at 0.3.
Consider `COc1cccc2c1C(=O)c1c(O)c3c(c(O)c1C2=O)C[C@@](O)(C(=O)CO)C[C@@H]3O[C@H]1C[C@H](N)[C@H](O)[C@H](C)O1` [DOXORUBICIN], for which, in data set [3], the IC50 worked out at 0.008 µM.
For `CC1(Cc2ccccc2)CC(S(=O)(=O)c2ccc(/C(N)=N/O)cc2)=C(c2ccc(Nc3cccc(/C(N)=N/O)c3)cc2)O1` (centres undefined), the IC50 was more than 50 µM in data set [1] and 44 µM in data set [3]. In data set [2], the selectivity ratio is less than 0.9.
Turning to `N/C(=N\O)c1ccc(C(=O)CS(=O)(=O)c2ccc(/C(N)=N/O)cc2)cc1`, the IC50 in data set [1] and in data set [3] was more than 125 µM in each case.
For the molecule `N/C(=N\O)c1ccc(C(=O)CS(=O)(=O)c2ccccc2)cc1`, the IC50 in data set [1] and in data set [3] was more than 125 µM each time.
Consider `CC1(Cc2ccccc2)CC(S(=O)(=O)c2ccc(Nc3ccccc3/C(N)=N/O)cc2)=C(c2ccc(/C(N)=N/O)cc2)O1` (centres undefined), for which the figures for the IC50 in data set [1] and in data set [3] were 48.3 µM and 48.4 µM, respectively. Besides, the selectivity ratio in data set [2] came out at 1.
In the same order, the values of `N/C(=N\O)c1ccc(C2=C(S(=O)(=O)c3ccccc3)CC(c3ccccc3)(c3ccccc3)O2)cc1` are 20.6 µM, 30.6 µM and 1.5.
